Mdm2-MdmX inh: disrupts the human Mdm2-MdmX interaction; SaOS-2 split-luciferase Mdm2/MdmX complementation, luminescence; O15151+Q00987; inhibition, % at 8 µM; actives 3% (n = 330,000);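 active means inhibition of at least 50% at 8 µM in the primary screen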
Target sequence (O15151 whole entry, looked up): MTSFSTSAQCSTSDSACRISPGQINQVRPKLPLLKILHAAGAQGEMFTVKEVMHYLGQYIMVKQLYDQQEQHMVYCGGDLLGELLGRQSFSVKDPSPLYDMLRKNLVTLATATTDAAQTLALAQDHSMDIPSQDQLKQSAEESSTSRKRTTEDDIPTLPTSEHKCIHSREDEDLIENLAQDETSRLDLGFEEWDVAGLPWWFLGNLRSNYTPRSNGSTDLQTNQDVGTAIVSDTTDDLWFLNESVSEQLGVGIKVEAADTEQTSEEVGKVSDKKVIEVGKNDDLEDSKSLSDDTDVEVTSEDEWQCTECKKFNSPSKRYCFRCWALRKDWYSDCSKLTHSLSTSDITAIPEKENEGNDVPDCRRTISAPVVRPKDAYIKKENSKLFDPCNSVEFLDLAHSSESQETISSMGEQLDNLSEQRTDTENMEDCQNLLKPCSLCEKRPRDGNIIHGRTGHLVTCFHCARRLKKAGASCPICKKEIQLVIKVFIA
Target sequence (Q00987 whole entry, looked up): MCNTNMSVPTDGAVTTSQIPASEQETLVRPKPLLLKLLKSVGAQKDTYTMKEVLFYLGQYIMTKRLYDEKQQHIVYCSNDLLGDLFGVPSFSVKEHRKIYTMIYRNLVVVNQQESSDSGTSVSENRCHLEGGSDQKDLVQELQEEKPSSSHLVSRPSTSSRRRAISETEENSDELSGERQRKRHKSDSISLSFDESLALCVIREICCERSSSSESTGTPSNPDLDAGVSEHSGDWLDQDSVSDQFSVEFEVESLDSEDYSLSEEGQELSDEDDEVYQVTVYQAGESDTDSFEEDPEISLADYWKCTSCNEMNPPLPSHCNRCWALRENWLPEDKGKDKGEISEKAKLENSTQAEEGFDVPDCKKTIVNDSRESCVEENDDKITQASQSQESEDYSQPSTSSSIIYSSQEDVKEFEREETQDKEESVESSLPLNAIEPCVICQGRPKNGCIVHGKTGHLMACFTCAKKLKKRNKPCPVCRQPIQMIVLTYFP
Apaf-1 inh: blocks human Apaf-1 apoptosome activity; O14727; reconstituted apoptosome caspase-3 activity, DEVD-Rh110 fluorescence; inhibition, % at 20 µM; actives 0.71% (n = 330,000); AID 489030; active means inhibition of at least 40% at 20 µM
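detection = Rh110 fluorescence intensity | test system = biochemical Apaf-1 apoptosome reconstitution | also added = cytochrome c and DEVD-Rh110 substrate | schedule = 30 min plus 50 min, RT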
UPR CHOP act: apoptotic UPR (CHOP) activation; AID 449763; actives 0.34% (n = 330,000); CHO-CHOP luciferase reporter, luminescence; percent of tunicamycin response over DMSO baseline; activation, % at 10 µM;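 active means at 10 µM dose, activation of 40% or more, normalized to positive control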
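Material: CHO-CHOP cells, stable luciferase reporter of PERK-eIF2a-CHOP signalling; quantity: 500 reporter cells seeded per well; buffer or medium: F12 medium containing 10% fetal bovine serum; compound: one dose, 10 µM in 0.5% DMSO; incubation: 6 h compound treatment, 37 °C; measured by: Steady-Glo luciferase luminescence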
UBC13 inh: blocks human UBC13 polyubiquitin chain formation. inhibition, % at 20 µM. actives 0.47% (n = 330,000). P61088. TR-FRET. AID 485273; in the data active means inhibition above about 45%, passing the limit was not always enough
XBP1 UPR activ: adaptive UPR (XBP1) activation | actives 0.33% (n = 330,000) | activation, % at 20 µM | CHO-XBP1 luciferase reporter, IRE1-XBP1 UPR activation, luminescence; percent of tunicamycin response, DMSO as zero;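 active means versus positive control, 20 µM dose yields 30% or more activation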
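Material: CHO cell line with stable XBP1 luciferase reporter; buffer or medium: F12 medium containing 10% fetal bovine serum; compound: single point, 20 µM final compound, 1% DMSO; incubation: 6 h treatment, 37 °C; measured by: glow luminescence from Steady-Glo reagent; evaluation: activation, % of tunicamycin; control set: tunicamycin high, DMSO low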
Mdm2-MdmX conf: human Mdm2/MdmX binding inhibition, confirmed | shares compounds with Mdm2-MdmX inh | actives 55% (n = 10,000) | luminescent assay | inhibition, % at 8 µM | AID 489028; in the data active means inhibition above about 40%
FLuc counter: inhibits full-length luciferase, flagging false Mdm2/MdmX hits; SaOS-2 full-length luciferase counterscreen, luminescence; inhibition, % at 8 µM; actives 77% (n = 6,200); shares compounds with Mdm2-MdmX inh;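 active means mean inhibition at 8 µM reaching about 37%, which flags the compound as non-specific, limit read from the data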;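 further: p53-null SaOS-2 cells with luciferase driven by a doxycycline-inducible promoter; compound on cells about two nights before reading with doxycycline added after day one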
Of the large screens only hits and unclear results are named; the others gave an inactive call (follow-up assays come after a bar, where shown). Sampled rows, rich in hits. Any-hit rate of the full collection: about 4.1%.

CN(C)C1C(=O)C(C(N)=O)=C(O)C2(O)C(=O)C3=C(O)c4c(O)cccc4C(C)(O)C3C(O)C12 (configuration not stated)	none
c1ccc2c(c1)Sc1ccccc1N2CC1CN2CCC1CC2 (configuration not stated)	Mdm2-MdmX inh 74.6 | Mdm2-MdmX conf 44.3 | FLuc counter 84.5
Nc1c(C(=O)NCC2CCCO2)c2nc3ccccc3nc2n1Cc1ccco1 (configuration not stated)	none
COc1ccc(/C=N\N=C(N)N)cc1	none
Nc1c(C(=O)NCc2ccco2)c2nc3ccccc3nc2n1CCN1CCCCC1	none
Cc1ccccc1-[n+]1c(-c2ccccc2)cc(-c2ccccc2)cc1-c1ccccc1	Mdm2-MdmX inh 87.6 | Mdm2-MdmX conf 87.7 | FLuc counter inactive
COC(=O)C1=C(c2cc3ccccc3s2)C[C@@H]2CC[C@H]1N2C(=O)N1CCCCC1	Mdm2-MdmX inh 52 | Mdm2-MdmX conf 57 | FLuc counter 40
COc1ccc(CCNCc2cccn2C)cc1OC	none
O=C(COc1ccc(Cl)cc1)N(c1ccc(Cl)cc1)C1CN2CCC1CC2 (configuration not stated)	Mdm2-MdmX inh 51.4 | Mdm2-MdmX conf inactive | FLuc counter 74.9
O=C(O)CCn1cc(C=C2C(=O)NC(=O)NC2=O)c(-c2cc3ccccc3oc2=O)n1	none
CC(=O)OC(C)(C)/C=C/C(=O)[C@](C)(O)C1[C@H](O)C[C@@]2(C)C3CC=C4C(C[C@H](O)C(=O)C4(C)C)[C@]3(C)C(=O)C[C@]12C (some centres not stated)	Mdm2-MdmX inh 99.7 | Mdm2-MdmX conf 100.0 | FLuc counter inactive
CC(=O)O[C@H]1C(=O)[C@@]2(C)C([C@H](OC(=O)c3ccccc3)[C@]3(O)C[C@H](OC(=O)[C@H](O)[C@@H](NC(=O)Cc4ccccc4)c4ccccc4)C(C)=C1C3(C)C)[C@]1(OC(C)=O)CO[C@@H]1C[C@@H]2O (some centres not stated)	Mdm2-MdmX inh 65.7 | Mdm2-MdmX conf 65.7 | FLuc counter 41.6
CCCCn1c(=O)c(C(=O)NCc2ccncc2)c(O)c2ccccc21	Mdm2-MdmX inh 51 | Mdm2-MdmX conf inactive
C=CCNC(=O)c1c(N)n(CCN2CCOCC2)c2nc3ccccc3nc12	none
CC1Oc2cc3c(-c4c(O)cc(O)c5c(O)c6c(cc45)OC(C)C(C)C6=O)c(O)cc(O)c3c(O)c2C(=O)C1C (configuration not stated)	Mdm2-MdmX inh 89.1 | Mdm2-MdmX conf 73.2 | FLuc counter inactive
CC(C)c1oc(=O)cc2c1[C@@H](O)[C@H]1OC(=O)[C@@]3(C)CC[C@@H](O)[C@@]2(C)C13 (some centres not stated)	Mdm2-MdmX inh 63.3 | Mdm2-MdmX conf 60.7 | FLuc counter 64.5
O=C(COC(=O)Cc1ccccc1)Nc1cc(S(=O)(=O)N2CCCCC2)ccc1Cl	none
[O-]c1ccccc1-[n+]1c(-c2ccccc2)cc(-c2ccccc2)cc1-c1ccccc1	Mdm2-MdmX inh 89.6 | Mdm2-MdmX conf 71.1 | FLuc counter inactive
CCn1c(O)c(C=Nc2ccc(S(N)(=O)=O)cc2)c(=O)n(CC)c1=S	none
Clc1ccccc1CNC1CN2CCC1CC2 (configuration not stated)	none
CCCCCCCn1c(=O)c(C(=O)Nc2cnccn2)c(O)c2ccccc21	Mdm2-MdmX inh 65 | Mdm2-MdmX conf 43 | FLuc counter 44
CC(C)OC(=O)c1c(N)n(Cc2ccco2)c2nc3ccccc3nc12	none
CN1/C(=C\C=C\C2=[N+](C)c3ccc4ccccc4c3C2(C)C)C(C)(C)c2ccccc21	Mdm2-MdmX inh 99.9, Apaf-1 inh 89.5 | Mdm2-MdmX conf 99.8 | FLuc counter inactive
CC(=O)O[C@@]12CO[C@@H]1C[C@H](O)[C@@]1(C)C(=O)[C@H](O)C3=C(C)[C@@H](OC(=O)[C@H](O)[C@@H](NC(=O)c4ccccc4)c4ccccc4)C[C@@](O)([C@@H](OC(=O)c4ccccc4)C12)C3(C)C (some centres not stated)	Mdm2-MdmX inh 53.6 | Mdm2-MdmX conf 62.9 | FLuc counter 50.1
c1cncc(C2CCCCN2)c1 (configuration not stated)	none
CC(C)(C)C(=O)O[C@H]1CC[C@@]2(C)C(=CC(=O)C3C2CC[C@]2(C)C(=O)[C@@H](F)CC32)C1 (some centres not stated)	none
CC1=Nc2ccccc2/C1=C/c1c(O)[nH]c(=O)[nH]c1=O	none
Cc1cc(C)cc(N2C(=O)NC(=O)/C(=C/c3cccn3-c3ccc(Cl)cc3)C2=O)c1	Mdm2-MdmX inh 66.0, UPR CHOP act 99.0 | Mdm2-MdmX conf inactive
O=[N+]([O-])c1ccc(Cl)c([N+](=O)[O-])c1	Mdm2-MdmX inh 87 | Mdm2-MdmX conf inactive
C#CCOc1cc(C2C3=C(COC3=O)Nc3cc4c(cc32)OCO4)ccc1OC (configuration not stated)	Mdm2-MdmX inh 59.0 | Mdm2-MdmX conf 58.0 | FLuc counter 80.4
CN1C[C@H](CNC(=O)OCc2ccccc2)C[C@@H]2c3cccc4c3c(cn4C)C[C@H]21	none
CCOC(=O)C1(c2ccccc2)CCN(CCC(=O)Nc2cccc(Br)c2)CC1	Mdm2-MdmX inh 54.2 | Mdm2-MdmX conf inactive | FLuc counter 76.6
CCCCCn1c(=O)c(C(=O)Nc2cnccn2)c(O)c2ccccc21	Mdm2-MdmX inh 52 | Mdm2-MdmX conf 48 | FLuc counter 51
Cn1c(O)c(Cc2cccc(Cl)c2Cl)c(=O)n(C)c1=O	none
COC(=O)C1=C(c2ccc(F)cc2F)C[C@@H]2CC[C@H]1N2C(=O)NCCOc1ccc(OC)cc1	none
COC(=O)C1=C(c2cc3ccccc3s2)C[C@@H]2CC[C@H]1N2C(=O)NCc1ccc(F)cc1	none
OC(c1cccc(Cl)c1)(c1cccc(Cl)c1)C1CN2CCC1CC2 (configuration not stated)	Mdm2-MdmX inh 73.6 | Mdm2-MdmX conf 59.4 | FLuc counter 55.6
O=C1C(=O)c2cccc3cccc1c23	none
CNC(=O)Oc1ccc(N(C)C)cc1C(C)C	none

Compound activity deposited in PubChem BioAssay by Sanford-Burnham Center for Chemical Genomics.
